Values after ≈ are worked out from the molar mass of the structure shown.
What was measured:
[1] = tested on: Pseudomonas aeruginosa; assay: Antimicrobial activity against Pseudomonas aeruginosa PAO1 after 18 to 20 hrs by broth microdilution; type: functional
How it was run: (§1)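 Broth microdilution followed CLSI guidelines in Mueller Hinton broth. Inocula were grown 18–20 h at 35 °C on blood agar. Compound in DMSO was tested in doubling dilutions from 64 to 0.06 µg/mL, at 2% DMSO final. Plates were incubated 18–20 h and read at OD 620 nm. MIC was taken as the concentration giving >90% growth inhibition.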

[2] = tested on: Staphylococcus aureus; assay: Antimicrobial activity against methicillin-susceptible Staphylococcus aureus after 18 to 20 hrs by broth microdilution; type: functional; how it was run: as §1
[3] = Partition co-efficient, log D of the compound at pH 7.4 by shake flask method; type: physicochemical; details: buffer
How it was run: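 Shake-flask method with 10 mM phosphate buffer pH 7.4 against n-octanol, shaken 1 h at 1200 rpm to equilibrium. Analysis was by LC/UV with MS confirmation.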

[4] = tested on: Pseudomonas aeruginosa; assay: Antimicrobial activity against Pseudomonas aeruginosa clinical isolate after 18 to 20 hrs by broth microdilution; type: functional; how it was run: as §1
[5] = tested on: Escherichia coli; assay: Antimicrobial activity against Escherichia coli after 18 to 20 hrs by broth microdilution; type: functional; how it was run: as §1
[6] = Volume of distribution in rat at 10 mg/kg, iv; type: ADME, organism-based; design: dose 10 mg/kg, route intravenous; details: in vivo
How it was run: (§2)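 Male rats (Wistar Han) and Beagle dogs received 10 mg/kg as a 15 min iv infusion. Serial 200 µL whole-blood samples were taken from 0 to 24 h. Plasma levels were measured by LC–MS/MS against a standard curve after methanol protein precipitation. Parameters were estimated non-compartmentally.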

[7] = Half life in rat at 10 mg/kg, iv; type: ADME, organism-based; design: dose 10 mg/kg, route intravenous; details: in vivo; how it was run: as §2
[8] = AUC in rat at 10 mg/kg, iv; type: ADME, organism-based; design: dose 10 mg/kg, route intravenous; details: plasma; how it was run: as §2
[9] = Bioavailability in rat at 10 mg/kg, […]; type: ADME, organism-based; details: in vivo
[10] = Volume of distribution in beagle dog at 10 mg/kg, iv; type: ADME, organism-based, Canis lupus familiaris; design: dose 10 mg/kg, route intravenous; details: in vivo; how it was run: as §2
[11] = Half life in beagle dog at 10 mg/kg, iv; type: ADME, organism-based, Canis lupus familiaris; design: dose 10 mg/kg, route intravenous; details: in vivo; how it was run: as §2
[12] = AUC(infinity) in neutropenic mouse at 100 mg/kg/day, ip bid of total 12 doses; type: ADME, organism-based; design: dose 100 mg/kg/day, time infinity, route intraperitoneal; details: plasma
How it was run: (§3)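 CD-1 mice were made neutropenic with ip cyclophosphamide, 150 mg/kg at day −4 and 100 mg/kg at day −1, then infected in the thigh with P. aeruginosa PAO1. Dosing was ip, bid q12 from 2 h post-infection, in 5% dextrose with lactic acid pH 5.0. Groups of three mice were killed at timed intervals and cardiac-puncture plasma was analysed by LC–MS/MS.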

[13] = AUC(infinity) in neutropenic mouse at 200 mg/kg/day, ip bid of total 12 doses; type: ADME, organism-based; design: dose 200 mg/kg/day, time infinity, route intraperitoneal; details: plasma; how it was run: as §3
[14] = target: Sodium-dependent noradrenaline transporter (Homo sapiens) (UniProt P23975); assay: Inhibition of NET (unknown origin) at 30 uM
[15] = target: 5-hydroxytryptamine receptor 4 (Homo sapiens) (UniProt Q13639); assay: Inhibition of 5-HT4 receptor (unknown origin) at 30 uM
[16] = target: Sodium-dependent serotonin transporter (Homo sapiens) (UniProt P31645); assay: Inhibition of SERT (unknown origin) at 30 uM
[17] = target: Potassium voltage-gated channel subfamily A member 5 (Homo sapiens, UniProt P22460); assay: Inhibition of potassium channel Kv1.5 (unknown origin)
How it was run: (§4)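 Automated IonWorks patch clamp was run on CHO or HEK cells expressing each channel. A channel-specific voltage pulse was applied before compound and again about 3 min after addition.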

[18] = target: Voltage-dependent T-type calcium channel subunit alpha-1H (Homo sapiens, UniProt O95180); assay: Inhibition of […] channel Cav3.2 (unknown origin); how it was run: as §4
[19] = target: T1, Potassium/sodium hyperpolarization-activated cyclic nucleotide-gated channel 4 (Homo sapiens, UniProt Q9Y3Q4); assay: Inhibition of potassium channel HCN4 (unknown origin); how it was run: as §4
T1 sequence (Q9Y3Q4 whole entry): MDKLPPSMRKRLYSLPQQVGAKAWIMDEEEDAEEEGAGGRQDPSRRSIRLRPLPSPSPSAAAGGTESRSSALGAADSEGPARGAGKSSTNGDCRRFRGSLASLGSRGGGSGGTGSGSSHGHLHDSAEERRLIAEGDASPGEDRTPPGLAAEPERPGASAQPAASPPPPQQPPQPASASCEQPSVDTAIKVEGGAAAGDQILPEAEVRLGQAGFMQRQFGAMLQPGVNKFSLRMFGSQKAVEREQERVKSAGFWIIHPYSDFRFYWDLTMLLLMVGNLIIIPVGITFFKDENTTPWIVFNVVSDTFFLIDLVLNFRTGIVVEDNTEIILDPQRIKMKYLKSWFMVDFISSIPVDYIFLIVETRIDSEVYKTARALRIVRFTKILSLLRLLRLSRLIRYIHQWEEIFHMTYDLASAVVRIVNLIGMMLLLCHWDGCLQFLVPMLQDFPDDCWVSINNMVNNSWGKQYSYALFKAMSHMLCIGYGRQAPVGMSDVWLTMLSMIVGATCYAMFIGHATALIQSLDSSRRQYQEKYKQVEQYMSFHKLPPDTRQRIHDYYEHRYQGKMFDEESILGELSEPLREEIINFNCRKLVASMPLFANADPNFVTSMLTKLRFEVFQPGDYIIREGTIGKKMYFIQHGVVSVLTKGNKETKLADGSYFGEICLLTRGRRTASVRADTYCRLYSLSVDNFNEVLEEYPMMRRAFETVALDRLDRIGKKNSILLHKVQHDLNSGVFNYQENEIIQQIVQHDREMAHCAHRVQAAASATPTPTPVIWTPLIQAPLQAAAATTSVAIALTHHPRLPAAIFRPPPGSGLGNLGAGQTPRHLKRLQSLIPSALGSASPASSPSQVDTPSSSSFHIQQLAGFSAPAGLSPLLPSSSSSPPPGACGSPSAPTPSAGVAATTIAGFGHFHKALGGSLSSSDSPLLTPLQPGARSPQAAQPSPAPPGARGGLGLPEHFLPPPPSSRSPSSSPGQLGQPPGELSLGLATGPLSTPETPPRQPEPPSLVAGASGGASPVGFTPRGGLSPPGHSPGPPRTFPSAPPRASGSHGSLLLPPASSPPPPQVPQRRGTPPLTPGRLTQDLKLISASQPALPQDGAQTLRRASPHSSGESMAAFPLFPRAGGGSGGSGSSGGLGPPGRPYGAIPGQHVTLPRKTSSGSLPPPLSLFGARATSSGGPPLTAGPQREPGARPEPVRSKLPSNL

[20] = Ratio of fAUC to MIC in Pseudomonas aeruginosa PAO1 in neutropenic mouse thigh infection model at 150 mg/kg/day, ip bid q12h starting 2 h post infection; details: route intraperitoneal
[21] = Ratio of fAUC to MIC in Pseudomonas aeruginosa PAO1 in neutropenic mouse thigh infection model at 200 mg/kg/day, ip bid q12h starting 2 h post infection; details: route intraperitoneal

Chain of 5-hydroxytryptamine receptor 4 (Homo sapiens) (Q13639 whole entry): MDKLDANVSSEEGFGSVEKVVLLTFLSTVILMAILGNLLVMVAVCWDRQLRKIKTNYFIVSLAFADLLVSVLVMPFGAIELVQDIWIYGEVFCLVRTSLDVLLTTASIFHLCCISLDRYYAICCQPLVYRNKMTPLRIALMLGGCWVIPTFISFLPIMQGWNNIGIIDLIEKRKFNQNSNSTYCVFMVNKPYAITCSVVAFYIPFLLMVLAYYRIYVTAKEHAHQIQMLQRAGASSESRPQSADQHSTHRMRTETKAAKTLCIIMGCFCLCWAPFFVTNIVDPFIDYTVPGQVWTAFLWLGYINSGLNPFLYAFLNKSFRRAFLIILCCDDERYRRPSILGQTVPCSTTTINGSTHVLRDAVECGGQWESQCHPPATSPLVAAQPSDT
Chain of Sodium-dependent serotonin transporter (Homo sapiens) (P31645 whole entry, looked up): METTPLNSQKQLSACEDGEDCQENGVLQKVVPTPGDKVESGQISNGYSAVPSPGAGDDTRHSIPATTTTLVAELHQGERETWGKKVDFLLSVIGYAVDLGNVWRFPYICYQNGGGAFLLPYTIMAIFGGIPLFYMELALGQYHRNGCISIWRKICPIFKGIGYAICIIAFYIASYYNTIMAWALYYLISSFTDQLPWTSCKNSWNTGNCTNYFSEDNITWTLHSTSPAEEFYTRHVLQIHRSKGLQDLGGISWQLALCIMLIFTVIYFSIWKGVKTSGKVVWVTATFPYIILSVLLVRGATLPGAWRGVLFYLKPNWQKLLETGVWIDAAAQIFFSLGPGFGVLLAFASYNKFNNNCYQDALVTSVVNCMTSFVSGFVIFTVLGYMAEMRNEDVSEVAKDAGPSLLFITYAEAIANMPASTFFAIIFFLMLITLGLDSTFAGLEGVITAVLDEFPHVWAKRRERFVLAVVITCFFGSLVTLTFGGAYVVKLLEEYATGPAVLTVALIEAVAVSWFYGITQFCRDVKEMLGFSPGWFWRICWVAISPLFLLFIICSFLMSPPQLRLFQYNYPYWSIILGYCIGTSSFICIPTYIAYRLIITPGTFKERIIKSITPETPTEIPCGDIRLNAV
Chain of Sodium-dependent noradrenaline transporter (Homo sapiens) (P23975 whole entry): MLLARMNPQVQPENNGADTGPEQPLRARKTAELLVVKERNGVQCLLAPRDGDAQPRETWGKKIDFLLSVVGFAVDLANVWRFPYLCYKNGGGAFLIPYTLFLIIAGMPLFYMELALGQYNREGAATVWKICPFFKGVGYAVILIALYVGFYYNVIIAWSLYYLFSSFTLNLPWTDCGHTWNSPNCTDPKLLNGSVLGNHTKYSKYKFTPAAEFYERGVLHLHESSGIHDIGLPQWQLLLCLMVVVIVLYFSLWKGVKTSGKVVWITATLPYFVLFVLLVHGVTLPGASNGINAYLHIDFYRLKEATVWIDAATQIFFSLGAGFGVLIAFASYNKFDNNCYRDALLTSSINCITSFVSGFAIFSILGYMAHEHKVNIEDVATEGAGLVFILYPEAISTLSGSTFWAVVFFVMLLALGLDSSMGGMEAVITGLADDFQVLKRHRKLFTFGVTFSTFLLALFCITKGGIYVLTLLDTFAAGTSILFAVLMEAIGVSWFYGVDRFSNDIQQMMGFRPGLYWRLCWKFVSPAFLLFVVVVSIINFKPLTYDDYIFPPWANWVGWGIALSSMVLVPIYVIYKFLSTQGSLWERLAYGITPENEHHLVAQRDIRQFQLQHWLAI
Chain of Potassium voltage-gated channel subfamily A member 5 (P22460 whole entry): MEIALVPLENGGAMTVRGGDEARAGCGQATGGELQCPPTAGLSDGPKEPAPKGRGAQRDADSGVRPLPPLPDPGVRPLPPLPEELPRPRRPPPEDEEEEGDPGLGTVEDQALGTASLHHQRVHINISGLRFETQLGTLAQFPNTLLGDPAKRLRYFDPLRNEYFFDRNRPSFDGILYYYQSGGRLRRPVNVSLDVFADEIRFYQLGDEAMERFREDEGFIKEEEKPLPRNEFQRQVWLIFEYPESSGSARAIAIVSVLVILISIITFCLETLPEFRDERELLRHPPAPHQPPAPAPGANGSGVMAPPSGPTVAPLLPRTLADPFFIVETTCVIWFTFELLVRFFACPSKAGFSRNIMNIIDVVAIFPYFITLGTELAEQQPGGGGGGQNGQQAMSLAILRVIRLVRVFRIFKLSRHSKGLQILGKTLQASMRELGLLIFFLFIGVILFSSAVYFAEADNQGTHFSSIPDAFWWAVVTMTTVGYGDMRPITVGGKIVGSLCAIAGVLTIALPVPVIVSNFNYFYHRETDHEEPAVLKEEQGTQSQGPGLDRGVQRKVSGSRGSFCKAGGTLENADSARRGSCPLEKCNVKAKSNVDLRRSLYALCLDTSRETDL
Chain of Voltage-dependent T-type calcium channel subunit alpha-1H (O95180 whole entry): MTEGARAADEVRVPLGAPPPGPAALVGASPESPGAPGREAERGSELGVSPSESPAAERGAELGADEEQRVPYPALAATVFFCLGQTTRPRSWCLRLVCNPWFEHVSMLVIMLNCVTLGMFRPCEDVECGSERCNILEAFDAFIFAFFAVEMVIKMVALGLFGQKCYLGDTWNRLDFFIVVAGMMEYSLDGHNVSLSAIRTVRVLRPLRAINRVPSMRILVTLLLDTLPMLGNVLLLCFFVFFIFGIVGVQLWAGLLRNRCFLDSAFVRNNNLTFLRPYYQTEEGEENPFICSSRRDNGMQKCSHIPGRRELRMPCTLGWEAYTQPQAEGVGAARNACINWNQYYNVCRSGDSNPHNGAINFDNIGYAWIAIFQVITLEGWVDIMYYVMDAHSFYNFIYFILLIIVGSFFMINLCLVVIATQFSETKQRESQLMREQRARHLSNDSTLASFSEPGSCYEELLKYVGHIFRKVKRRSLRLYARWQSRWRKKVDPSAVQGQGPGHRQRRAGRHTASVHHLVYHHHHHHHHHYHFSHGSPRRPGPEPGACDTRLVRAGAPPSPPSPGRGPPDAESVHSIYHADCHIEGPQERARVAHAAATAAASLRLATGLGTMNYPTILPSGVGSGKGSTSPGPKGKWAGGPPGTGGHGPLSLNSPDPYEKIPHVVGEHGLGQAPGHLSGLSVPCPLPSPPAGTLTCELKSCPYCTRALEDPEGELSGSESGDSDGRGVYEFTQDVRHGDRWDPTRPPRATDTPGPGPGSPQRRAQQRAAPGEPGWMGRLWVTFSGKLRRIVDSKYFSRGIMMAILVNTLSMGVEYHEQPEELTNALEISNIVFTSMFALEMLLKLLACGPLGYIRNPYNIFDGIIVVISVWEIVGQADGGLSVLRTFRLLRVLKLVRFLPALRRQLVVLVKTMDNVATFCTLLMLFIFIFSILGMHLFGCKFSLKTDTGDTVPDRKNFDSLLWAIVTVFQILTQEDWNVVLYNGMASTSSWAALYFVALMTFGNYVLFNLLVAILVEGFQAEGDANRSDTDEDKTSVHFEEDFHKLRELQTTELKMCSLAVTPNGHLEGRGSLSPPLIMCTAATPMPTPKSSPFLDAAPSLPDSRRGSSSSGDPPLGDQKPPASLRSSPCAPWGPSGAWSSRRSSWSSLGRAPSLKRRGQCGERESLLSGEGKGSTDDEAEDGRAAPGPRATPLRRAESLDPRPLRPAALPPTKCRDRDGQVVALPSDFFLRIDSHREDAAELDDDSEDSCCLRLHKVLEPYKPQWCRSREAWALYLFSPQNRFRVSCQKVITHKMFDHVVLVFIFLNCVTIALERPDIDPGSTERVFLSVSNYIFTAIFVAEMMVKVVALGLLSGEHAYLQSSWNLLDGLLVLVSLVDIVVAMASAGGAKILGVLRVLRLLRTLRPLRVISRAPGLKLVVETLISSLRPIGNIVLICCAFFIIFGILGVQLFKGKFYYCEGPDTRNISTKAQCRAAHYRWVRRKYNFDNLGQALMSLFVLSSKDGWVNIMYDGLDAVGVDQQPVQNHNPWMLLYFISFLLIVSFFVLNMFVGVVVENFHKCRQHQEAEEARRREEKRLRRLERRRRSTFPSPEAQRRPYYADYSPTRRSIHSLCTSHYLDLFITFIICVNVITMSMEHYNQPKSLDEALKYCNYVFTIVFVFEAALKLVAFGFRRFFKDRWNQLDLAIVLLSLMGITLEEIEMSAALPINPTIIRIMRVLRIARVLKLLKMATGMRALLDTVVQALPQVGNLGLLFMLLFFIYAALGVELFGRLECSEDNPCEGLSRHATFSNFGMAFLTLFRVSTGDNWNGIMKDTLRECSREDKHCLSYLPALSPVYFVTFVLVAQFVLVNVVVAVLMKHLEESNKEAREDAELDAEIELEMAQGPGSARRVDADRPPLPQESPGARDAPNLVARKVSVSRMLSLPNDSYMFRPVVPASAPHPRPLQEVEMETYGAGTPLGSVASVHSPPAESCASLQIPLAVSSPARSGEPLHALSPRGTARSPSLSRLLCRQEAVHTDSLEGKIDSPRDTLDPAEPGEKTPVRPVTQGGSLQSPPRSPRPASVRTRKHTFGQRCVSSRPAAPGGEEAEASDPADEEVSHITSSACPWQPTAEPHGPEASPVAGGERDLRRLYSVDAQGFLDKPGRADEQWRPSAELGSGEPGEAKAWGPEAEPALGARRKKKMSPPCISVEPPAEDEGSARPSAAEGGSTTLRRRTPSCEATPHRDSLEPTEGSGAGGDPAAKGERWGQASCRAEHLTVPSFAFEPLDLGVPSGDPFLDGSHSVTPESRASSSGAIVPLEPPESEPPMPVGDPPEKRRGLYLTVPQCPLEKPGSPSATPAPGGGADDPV

MIC90 [1] [µg/mL] | MIC90 [2] [µg/mL] | MIC90 [4] [µg/mL] | MIC90 [5] [µg/mL] | Vd [6] [L/kg] | half-life [7] [min] | AUC [8] [ng·h/mL] | bioavailability [9] [%] | Vd [10] [L/kg] | half-life [11] [min] | inhibition [14] [%] | inhibition [15] [%] | inhibition [16] [%] | IC50 [17] [µM] | IC50 [18] [µM] | IC50 [19] [µM] | SMILES | also measured
0.5 (≈ 1.07 µM) | 1 (≈ 2.14 µM) | 4 (≈ 8.56 µM) | 1 (≈ 2.14 µM) | 9 | 600 | 3300 | 2 | 4 | 540 | 9 | 7 | 32 | > 100 | > 100 | > 100 | N[C@@H](Cn1c(=O)cnc2ccc(F)cc21)[C@H]1CC[C@H](NCc2ncc3c(n2)NC(=O)CO3)CC1 | logD [3]: -0.32; AUC(0-inf) [12]: 14800 ng·h/mL; AUC(0-inf) [13]: 29900 ng·h/mL; fAUC/MIC [20]: 16; fAUC/MIC [21]: 23
1 (≈ 2.15 µM) | 0.03 (≈ 0.0646 µM) | 4 (≈ 8.61 µM) | 0.25 (≈ 0.538 µM) | 23 | 114 | 190 | 18 | 2 | 780 | 61 | 99 | 77 | > 100 | > 100 | > 100 | COc1ccc2ncc(=O)n(CCN3CCC(NCc4ccc5c(n4)NC(=O)CO5)CC3)c2c1 | 

Source: ChEMBL document CHEMBL3352316, “Optimization of physicochemical properties and safety profile of novel bacterial topoisomerase type II inhibitors (NBTIs) with activity against Pseudomonas aeruginosa” (Bioorg Med Chem, 2014)
